Reference: ChEMBL document CHEMBL1122723, “Potential antitumor agents: synthesis and biological properties of aliphatic amino acid 9-hydroxyellipticinium derivatives” (1984)

What was measured:
L1210 = experiment: Dose that reduces the L1210 leukemia cell growth in vitro by 50% after 48 hr as compared to controls; assay type: functional; details: Mus musculus, L1210, 48 h; read-out: ID50 (the source's name)
How it was run: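 L1210 leukemia cells were grown in vitro with graded drug doses for 48 h. ID50 is the dose that reduces cell growth by 50% versus controls, read from a regression line of % growth inhibition against log dose. 50% inhibition corresponds to a twofold increase in generation time.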

Mus musculus [1] = experiment: Percent Increase in life span (ILS) over controls (10e5 L1210 leukemia cells) at LD0/2 by ip administration of the drug into mouse (single injection 2 hr after cell grafting); assay type: functional
How it was run: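 DBA/2 mice were inoculated with 10⁵ L1210 cells and then given one intraperitoneal dose at LD0/2, the LD0 being the highest nonlethal single ip dose. Life span was compared with untreated controls as ILS = (T − C)/C × 100. ILS > 25% was counted as a significant antitumor effect.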

Mus musculus [2] = experiment: Compound tested in vivo for highest […] administered intraperitoneally that reduces the L1210 leukemia cell growth; assay type: functional
How it was run: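 Highest nonlethal dose (LD0) found for each compound after one intraperitoneal injection into DBA/2 mice.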

Nucleic Acid = experiment: Apparent binding constant (Kapp) for calf thymus DNA was measured by competition with ethidium bromide; assay type: nucleic-acid assay; details: Bos taurus
How it was run: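 Calf thymus DNA binding measured by ethidium bromide competition in 0.2 M Tris-HCl buffer, pH 7.40. Apparent binding constants were derived from Scatchard plots.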

Salmonella typhimurium = experiment: Compound was evaluated for the effective dose, as compared to controls against Salmonella typhimurium TA98; details: read-out: ED50 (the source's name)
Escherichia coli = experiment: Compound was evaluated for the effective dose, as compared to controls against Escherichia coli BL 101; assay type: functional; details: read-out: ED50 (the source's name)
How it was run: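 Bacteriostatic test on E. coli BL 101, a quaternary-ammonium-sensitive strain, and on Salmonella typhimurium TA 98. Inocula from master plates were grown overnight at 37 °C and diluted 1000-fold in the same medium. Cultures were shaken at 37 °C, with drugs added after 2 h of growth at graded concentrations. Growth was followed by turbidity at 650 nm. ED50 is the dose halving growth rate versus controls, from a regression of % inhibition on log dose.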

| SMILES | IC50 (L1210) | ILS (Mus musculus [1]) | LD0 (Mus musculus [2]) | K app (Nucleic Acid) | EC50 (Salmonella typhimurium) | EC50 (Escherichia coli) |
| --- | --- | --- | --- | --- | --- | --- |
| C/C(=N\c1c(O)ccc2[nH]c3c(C)c4cc[n+](C)cc4c(C)c3c12)C(=O)O | 200 nM | 23 | 20 mg/kg | 470000 M⁻¹ | 50300 nM | 1950 nM |
| Cc1c2cc[n+](C)cc2c(C)c2c1[nH]c1ccc(O)c(/N=C(\CC(C)C)C(=O)O)c12 | 280 nM | 35 | 10 mg/kg | 260000 M⁻¹ | 2350 nM | 760 nM |
| Cc1c2cc[n+](C)cc2c(C)c2c1[nH]c1ccc(O)cc12 [ELLIPTINIUM] | 50 nM | 53 | 5 mg/kg | 1.3e+06 M⁻¹ |  | 3550 nM |
| Cc1c2cc[n+](C)cc2c(C)c2c1[nH]c1ccc(O)c(/N=C(/C(=O)O)C(C)C)c12 | 310 nM | 31.5 | 15 mg/kg | 210000 M⁻¹ | 1650 nM | 180 nM |
| Cc1c2cc[n+](C)cc2c(C)c2c1[nH]c1ccccc12 |  | 22 | 12.5 mg/kg | 230000 M⁻¹ |  |  |
| Cc1c2cc[n+](C)cc2c(C)c2c1[nH]c1ccc(O)c(/N=C/C(=O)O)c12 | 540 nM | 0 | 20 mg/kg | 80000 M⁻¹ | 100000 nM | 3150 nM |
